Compound in this data set: NC(=O)c1ccc[n+]([C@@H]2O[C@H](COP(=O)([O-])OP(=O)(O)OC[C@H]3O[C@@H](n4cnc5c(N)ncnc54)[C@H](O)[C@@H]3O)[C@@H](O)[C@H]2O)c1
In words: In vitro inhibitory activity against pig heart cytoplasmic malate dehydrogenase (MDH),. In short, it runs like this: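 Pig heart enzymes (cytoplasmic MDH or LDH, from ammonium sulfate suspension) assayed in 0.05 M Tris HCl pH 9.0, with NAD as substrate; rates from NADH appearance by A340 (ε 6.22 mM⁻¹cm⁻¹) or fluorescence calibrated against NADH standards. Run at least in duplicate; kinetic constants from Lineweaver-Burk plots by linear regression.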

B1: Malate dehydrogenase, cytoplasmic (Sus scrofa), P11708 (protein)
chain: MSEPIRVLVTGAAGQIAYSLLYSIGNGSVFGKDQPIILVLLDITPMMGVLDGVLMELQDCALPLLKDVIATDKEEIAFKDLDVAILVGSMPRRDGMERKDLLKANVKIFKCQGAALDKYAKKSVKVIVVGNPANTNCLTASKSAPSIPKENFSCLTRLDHNRAKAQIALKLGVTSDDVKNVIIWGNHSSTQYPDVNHAKVKLQAKEVGVYEAVKDDSWLKGEFITTVQQRGAAVIKARKLSSAMSAAKAICDHVRDIWFGTPEGEFVSMGIISDGNSYGVPDDLLYSFPVTIKDKTWKIVEGLPINDFSREKMDLTAKELAEEKETAFEFLSSA
As for B1, the Km amounted to 33.9 µM.

A word on the Km: it is the concentration of substrate that gives half-maximal velocity.

Source of the values: ChEMBL document CHEMBL1124735, “Dehydrogenase binding by tiazofurin anabolites” (J Med Chem, 1990).
